# dFosB act – enhances mouse delta FosB homodimer DNA binding; P13346; purified delta FosB, TAMRA-CDK5 oligo fluorescence polarization; percent of positive-control signal above neutral wells; 0.99% of 340,000 active; AID 493131; activation, % at 25 µM;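 active = mean activation above about 17%, with every replicate also reaching it, limit read from the data, passing the limit was not always enough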
# Target sequence (P13346 whole entry, looked up): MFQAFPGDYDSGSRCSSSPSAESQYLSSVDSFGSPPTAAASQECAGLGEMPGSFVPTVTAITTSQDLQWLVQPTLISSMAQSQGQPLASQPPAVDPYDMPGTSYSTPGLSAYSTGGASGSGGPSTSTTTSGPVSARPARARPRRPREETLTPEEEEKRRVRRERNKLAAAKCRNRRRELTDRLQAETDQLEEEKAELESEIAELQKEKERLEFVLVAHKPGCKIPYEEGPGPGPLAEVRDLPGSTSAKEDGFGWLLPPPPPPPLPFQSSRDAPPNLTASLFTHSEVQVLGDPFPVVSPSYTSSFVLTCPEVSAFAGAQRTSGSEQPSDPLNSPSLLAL
# VIM-2 inh – blocks Pseudomonas aeruginosa VIM-2 metallo-beta-lactamase; purified VIM-2, nitrocefin hydrolysis, epi-absorbance fluorescence; inhibition, % at 5.6 µM; 0.89% of 290,000 active; AID 1527;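 active = inhibition above the mean of all tested compounds plus 3 SD, cutoff set per screening run, cut at about 7.5% in these data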;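 note: red hydrolysis product quenches plate fluorescence so inhibitors raise well fluorescence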
# IMP-1 inh-1 – blocks Pseudomonas aeruginosa IMP-1 metallo-beta-lactamase; purified IMP-1, nitrocefin hydrolysis, epi-absorbance fluorescence; inhibition, % at 5.6 µM; 0.45% of 290,000 active; AID 1556;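 active = inhibition above the mean plus 3 SD of all compounds in the same screening run, cut at about 4.5% in these data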
#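 System: Purified recombinant IMP-1 metallo-beta-lactamase enzyme | Measured by: Fluorescence quenching readout, ex 480/em 530 nm | Replication: Singlicate | Incubation: 15 min preincubation plus 25 min reaction at 25 °C | Evaluation: Percent inhibition from optical density relative to buffer-blank wells | Benchmarks: DMSO with and without IMP-1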
# m5-HT2A agonist – mouse HTR2A agonism via beta-arrestin recruitment | CHO-K1 mHTR2A beta-arrestin complementation, luminescence; percent of 30 µM serotonin response | activation, % at 7.6 µM | 0.66% of 360,000 active | AID 624169;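 active = activation above a run cutoff, the mean activation of all tested compounds plus 3 SD, cut at about 14% in these data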
# IMP-1 inh-2 – IMP-1 inhibition, counter-screen for VIM-2 inhibitors | shares compounds with VIM-2 inh | purified IMP-1, nitrocefin hydrolysis, epi-absorbance fluorescence | inhibition, % at 5.6 µM | 1,300 tested, under 10 active; call rule not given here
# VIM-2 FRET ctr – counter-screen for VIM-2 inhibitors: epi-absorbance artifacts via FRET. inhibition, % at 5.6 µM. AID 1857. shares compounds with VIM-2 inh. 23% of 1,300 active. purified VIM-2, CCF2 FRET substrate hydrolysis;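 active = inhibition above the mean of all tested compounds plus 3 SD, cut at about 19% in these data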
# TEM-1 inh – blocks E. coli TEM-1 beta-lactamase in VIM-2 selectivity screen; shares compounds with VIM-2 inh; Purified TEM-1, nitrocefin hydrolysis, epi-absorbance fluorescence; inhibition, % at 5.6 µM; 3% of 1,300 active;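 active = inhibition above that campaign's mean inhibition plus 3 SD, cut at about 0.46% in these data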
# Target sequence (P62593 whole entry, looked up): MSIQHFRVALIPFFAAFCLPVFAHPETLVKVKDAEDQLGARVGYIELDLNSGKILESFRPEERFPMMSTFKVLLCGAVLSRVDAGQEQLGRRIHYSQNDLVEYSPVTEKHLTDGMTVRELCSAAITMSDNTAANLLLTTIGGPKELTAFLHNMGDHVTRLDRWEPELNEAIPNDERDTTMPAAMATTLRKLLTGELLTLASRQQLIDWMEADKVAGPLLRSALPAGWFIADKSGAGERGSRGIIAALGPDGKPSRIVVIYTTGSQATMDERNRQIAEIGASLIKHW
# VIM-2 confirm 2 – confirmation of P. aeruginosa VIM-2 metallo-beta-lactamase inhibitors. shares compounds with VIM-2 inh. purified VIM-2, nitrocefin hydrolysis, epi-absorbance. inhibition, % at 5.6 µM. 96% of 1,300 active;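 active = inhibition of the VIM-2 beta-lactamase enzyme above about 11% from the earlier first-round screen, limit read from the data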
# Numbers stand for hits; – = inactive; · = no result shown. Compounds with a hit are over-represented: about 2.5% of the library has one in this group of screens.
SMILES,dFosB act,VIM-2 inh,IMP-1 inh-1,m5-HT2A agonist,IMP-1 inh-2,VIM-2 FRET ctr,TEM-1 inh,VIM-2 confirm 2
COc1ccc(Cl)cc1C(=O)OCC(=O)c1ccc[nH]1,–,·,·,–,·,·,·,·
Cc1cc(NCCCn2ccnc2)n2nc(C)c(-c3ccccc3)c2n1,–,68.1,–,–,–,–,–,79.3
Cc1c(N2C(=O)/C(=C\c3cccc4ccccc34)SC2=S)c(=O)n(-c2ccccc2)n1C,–,62,–,–,–,33,–,30
CCOC(=O)c1cc2c(=O)n3cccc(C)c3nc2n(CC(C)C)c1=NC(=O)c1ccco1,–,–,–,–,·,·,·,·
CCCN(CC(=O)Nc1ccccc1C)C(=O)c1cnc(C)cn1,–,·,·,–,·,·,·,·
Clc1ccc(-c2ccc(CNCc3ccccn3)o2)cc1,–,24.2,–,–,–,–,–,42.3
Cc1n[nH]c(=O)c2c(NC(=O)CSc3nncn3C(C)C)oc(C)c12,–,·,·,–,·,·,·,·
O=NN(CC(=O)NNc1ccccc1)CC(=O)NNc1ccccc1,·,·,·,–,·,·,·,·
O=C(NN=Cc1cccc2ccccc12)C1CC1,–,·,·,–,·,·,·,·
Cc1nc2ncccn2c1-c1csc(Nc2ccc(S(N)(=O)=O)cc2)n1,–,17,–,–,–,–,–,28
CCOc1ccc(NC(=O)CN(C)C(=O)COc2cccc3c2OC(C)(C)C3)cc1OCC,–,·,·,–,·,·,·,·
CCN(CC)CCCNc1nc2ccccc2c2nc(-c3ccncc3)nn12,66.8,27.9,–,–,–,–,–,37.1
CCCCCN(C(=O)CCC(=O)OCC(=O)c1cccc(OC)c1)c1c(N)n(CCCC)c(=O)[nH]c1=O,–,–,–,–,·,·,·,·
CCOC(=O)C(CC)n1cnc2c(nnn2-c2ccc(F)cc2)c1=O (stereo not drawn),–,–,–,–,·,·,·,·
COc1ccc(OC)c(C2/C(=C(/O)c3ccc(C)cc3)C(=O)C(=O)N2Cc2ccco2)c1 (stereo not drawn),–,21.2,–,–,–,55.5,–,45.1
CN1CCN(C(=O)/C(=C/c2cccs2)NC(=O)c2cccs2)CC1,–,17,–,–,–,–,–,–
COc1cccc(C(=O)NCC[N+](C)(C)C)c1,·,·,·,–,·,·,·,·
Cc1cccc(/C=C2/Sc3ccc(C(=O)NCCCN4CCOCC4)cc3NC2=O)c1,33,18,–,–,–,23,–,12
Cc1cc(=S)c2ccccc2[nH]1,–,60.3,–,–,–,–,–,57.4
CCOC(=O)[C@@H]1[C@H]2COc3cc(OC)ccc3[C@@H]2N2C(=O)N(c3ccc(F)cc3)C(=O)[C@@]12C,–,·,·,–,·,·,·,·
COc1ccc(/C=C2/Sc3ccc(C(=O)NCCCN4CCOCC4)cc3NC2=O)cc1OC,–,22,–,–,–,19,–,25
CCOC(=O)[C@@H]1[C@H]2COc3ccc(Br)cc3[C@@H]2N2C(=O)N(c3ccc(C(F)(F)F)cc3)C(=O)[C@@]12C,–,–,–,–,·,·,·,·
Cc1nn(-c2ccc(Cl)cc2)c(=O)c2ccccc12,–,–,–,–,·,·,·,·
CCN(CC)C(=O)c1cc2c(=O)n3cccc(C)c3nc2s1,–,16,–,–,–,–,–,20
COc1ccccc1-c1oc2ccccc2c1C#CC1(O)CCCCC1,–,·,·,–,·,·,·,·
SMILES,dFosB act,VIM-2 inh,IMP-1 inh-1,m5-HT2A agonist,IMP-1 inh-2,VIM-2 FRET ctr,TEM-1 inh,VIM-2 confirm 2
CCC(C)N1CCN(S(=O)(=O)c2ccc(NC(C)=O)cc2)CC1 (stereo not drawn),–,–,–,–,·,·,·,·
O=c1[nH]c2cc3c(cc2cc1CN(Cc1cccnc1)C(=S)NCc1ccco1)OCCO3,–,17.6,–,–,–,–,–,–
Cc1cc(C)cc(OCC(=O)NNC(=O)CCC(=O)NCc2ccccc2)c1,–,–,–,–,·,·,·,·
CCN1CCN(CCCNC(=O)c2cc3c(=O)oc4ccc(C)cc4c3s2)CC1,–,12.7,–,–,–,–,–,18.6
CN1CCc2cc(Cl)c(O)cc2[C@@H](c2ccccc2)C1,–,–,–,–,·,·,·,·
CCCCN(CC)C(=O)c1cc2c(=O)n3cccc(C)c3nc2s1,–,12,–,–,–,–,–,19
Cc1cc(OCC(=O)NCc2ccncc2)c2c(C)c(C)c(=O)oc2c1,–,44,–,–,–,–,–,55
Cc1cc(C)c2nc(N3CCCC(C(=O)NC4CCCC4)C3)sc2c1 (stereo not drawn),–,–,–,–,·,·,·,·
Cc1ncc(CO)c(/C=N/NC(=O)c2ccc(Br)cc2)c1O,·,–,–,·,·,·,·,·
Cc1c(OCC(=O)N2CCC(C(=O)O)CC2)ccc2c3c(c(=O)oc12)CCCC3,–,–,–,–,·,·,·,·
COc1ccc(CCNc2nc(C)nc3c2oc2ccccc23)cc1OC,–,–,–,–,·,·,·,·
CCCC(=O)Nc1c(C(=O)OCC)[nH]c2ccccc12,–,–,–,–,·,·,·,·
Cc1cc(C)n(CC(C)NCc2cn[nH]c2-c2ccc(C)c(C)c2)n1 (stereo not drawn),–,–,–,–,·,·,·,·
CCc1ccc(-c2cc(C)no2)cc1S(=O)(=O)N1CCOc2ccccc21,–,–,–,–,·,·,·,·
CC/C(=N\NC(=O)c1cccnc1)c1ccc2c(c1)OCCO2,–,45.7,–,–,–,–,–,–
CN(C)CCNS(=O)(=O)c1ccc(N2CCN(c3ccc(F)cc3)CC2)c([N+](=O)[O-])c1,–,15,–,–,–,34,–,24
COc1cc2nc(NCCCN3CCN(C)CC3)n3nc(-c4ccccc4)nc3c2cc1OC,165.9,27.6,–,–,–,–,–,47.7
COc1ccc(N(CC(=O)Nc2ccc(C)c(C)c2)S(=O)(=O)c2c(C)noc2C)cc1,–,–,–,–,·,·,·,·
CC1(c2nnc(Cc3ccccc3)o2)CC(c2ccccc2Br)=NO1 (stereo not drawn),–,·,·,–,·,·,·,·
Cc1ccc(S(=O)(=O)CCC(=O)OCC(=O)Nc2cc(F)ccc2C)cc1,–,·,·,–,·,·,·,·
CCc1cc(=O)oc2cc(C)cc(OCC(=O)NCc3ccncc3)c12,–,20,–,–,–,–,–,30
O=C(CSc1nnc(NC(=O)c2ccccc2)s1)NCc1ccco1,–,25,–,–,–,44,–,28
Cc1cc(NCCCN)nc(-c2ccccc2O)n1,–,36,–,–,–,–,–,54
CCOc1ccccc1Nc1cc(C)nc2nc(C)nn12,–,14.7,–,–,–,–,0.5,28.2
CCO[C@@H]1OC(C(=O)N2CCCCCCC2)=C[C@H](c2ccc(C(F)(F)F)cc2)[C@H]1CCCO,–,–,–,–,·,·,·,·
CN(C)CCNC(=O)c1csc(Nc2cccc3ccccc23)n1,–,13,–,–,–,–,–,22
CCOC(=O)c1sc2nc(C)nc(NC3CCC(O)CC3)c2c1C (stereo not drawn),–,23,–,–,–,–,–,32
Cc1cc(OCC(=O)NCCCn2ccnc2)c2c(C)c(C)c(=O)oc2c1,–,80,–,–,–,–,–,85

# From PubChem
